Experimental findings from ChEMBL document CHEMBL1123724, “A novel synthesis of colchicide and analogues from thiocolchicine and congeners: reevaluation of colchicide as a potential antitumor agent” (1987) are described below.

Assay [1] has as its system Mus musculus. The assay can be described thus: In vivo antitumor activity against P388 mouse leukemia and minimum affective dose (MED) which produced a T/C greater than the threshold value of 125 was reported. The class given is functional. Conditions: read-out: MED. The method in brief:
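P388 leukemia cells implanted intraperitoneally in mice. Drug given ip once daily for 9 days (QD1 × 9). T/C = median survival time of treated animals / median survival time of untreated controls × 100. Minimum effective dose is the lowest dose (mg/kg) giving T/C above the threshold of 125. Reported dose levels are those with the highest T/C.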

In assay [2] the test system is Mus musculus. The assay can be described thus: In vivo antitumor activity against P388 mouse leukemia expressed as T/C (median survival time of treated animals / median survival time of untreated controls x 100) at a dose of 0.18 mg/kg. The class given is functional. The method in brief: (§1)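 P388 leukemia implanted ip in mice, with ip dosing on a QD1 × 9 schedule. Read-out is T/C = median survival of treated animals / median survival of untreated controls × 100. Activity requires duplicate tests giving T/C ≥120%.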

Assay [3] has as its target Tubulin beta chain (Bos taurus) (UniProt Q6B856). Conditions: at 25 µM.
For assay [4], the system named is Mus musculus. The assay can be described thus: In vivo antitumor activity against P388 mouse leukemia expressed as T/C (median survival time of treated animals / median survival time of untreated controls x 100) at a dose of 3.12 mg/kg. The assay is classed as functional. The method in brief:
as §1

Assay [5] concerns Mus musculus. The assay is described as follows: In vivo antitumor activity against P388 mouse leukemia expressed as T/C (median survival time of treated animals / median survival time of untreated controls x 100) at a dose of 12.5 mg/kg. The assay is classed as functional. The method in brief:
as §1

For assay [6], the system named is Mus musculus. The assay is described as follows: In vivo antitumor activity against P388 mouse leukemia expressed as T/C (median survival time of treated animals / median survival time of untreated controls x 100) at a dose of 0.5 mg/kg. The assay is classed as functional. The method, boiled down: as §1
Assay [7] deals with Mus musculus. The assay can be described thus: In vivo antitumor activity against P388 mouse leukemia expressed as T/C (median survival time of treated animals / median survival time of untreated controls x 100) at a dose of 0.32 mg/kg. The class given is functional. The method in brief: as §1
In assay [8] the test system is Mus musculus. The assay is described as follows: In vivo antitumor activity against P388 mouse leukemia expressed as T/C (median survival time of treated animals / median survival time of untreated controls x 100) at a dose of 0.94 mg/kg. The assay is classed as functional. The method, boiled down:
as §1

SMILES strings stand for the structures.

Chain of Tubulin beta chain (Bos taurus) (Q6B856 whole entry): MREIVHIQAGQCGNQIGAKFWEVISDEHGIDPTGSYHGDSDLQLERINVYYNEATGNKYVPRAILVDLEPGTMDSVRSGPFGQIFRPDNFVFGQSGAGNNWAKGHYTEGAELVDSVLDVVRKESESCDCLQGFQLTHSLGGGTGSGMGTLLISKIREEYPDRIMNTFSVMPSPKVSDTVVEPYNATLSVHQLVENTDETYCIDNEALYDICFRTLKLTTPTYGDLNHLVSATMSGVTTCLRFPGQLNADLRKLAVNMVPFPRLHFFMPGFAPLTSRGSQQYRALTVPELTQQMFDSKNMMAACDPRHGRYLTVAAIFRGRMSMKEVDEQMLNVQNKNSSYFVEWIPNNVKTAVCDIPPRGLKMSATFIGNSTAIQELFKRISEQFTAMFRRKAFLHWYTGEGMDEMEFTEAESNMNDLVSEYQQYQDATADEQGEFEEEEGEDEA

On to `COc1cc2c(c(OC)c1OC)-c1ccc(SC)c(=O)cc1[C@@H](NC(C)=O)CC2` [THIOCOLCHICINE], for which the minimal effective dose with Mus musculus [1] is 0.05 mg/kg. Also, the T/C in the assay on Mus musculus [2] is reported as 193.

On to `COc1cc2c(c(O)c1OC)-c1cccc(=O)cc1[C@@H](NC(C)=O)CC2`, for which the Tubulin binding in assay [3] amounted to 0%.

For `COc1cc2c(c(OC)c1O)-c1cccc(=O)cc1[C@@H](NC(C)=O)CC2`, in assay [3], the Tubulin binding was found to be 26%. As for `CCN(CC)c1ccc2c(cc1=O)[C@@H](NC(C)=O)CCc1cc(OC)c(OC)c(OC)c1-2`, the minimal effective dose in the assay on Mus musculus [1] came to 0.39 mg/kg. The T/C with Mus musculus [4] is given as 216.

For the molecule `COc1cc2c(c(OC)c1OC)-c1ccc(SCc3ccccc3)c(=O)cc1[C@@H](NC(C)=O)CC2`, the T/C in the assay on Mus musculus [5] turned out to be 214. Moreover, in the assay on Mus musculus [1], the minimal effective dose worked out at 3.12 mg/kg. On to `COc1c2c(cc3c1-c1cccc(=O)cc1[C@@H](NC(C)=O)CC3)OCO2`, for which the Tubulin binding in assay [3] was determined as 0%.

Turning to `COc1cc2c(c(OC(C)=O)c1OC)-c1cccc(=O)cc1[C@@H](NC(C)=O)CC2`, the Tubulin binding in assay [3] came to 0%. Take `COc1cc2c(c(OC)c1OC)-c1ccc(OC)c(=O)cc1[C@@H](NC(C)=O)CC2` [COLCHICINE]: the minimal effective dose with Mus musculus [1] worked out at 0.06 mg/kg. This molecule gave a T/C with Mus musculus [6] of 245. For the molecule `CNc1ccc2c(cc1=O)[C@@H](NC(C)=O)CCc1cc(OC)c(OC)c(OC)c1-2`, in the assay on Mus musculus [1], the minimal effective dose amounted to 0.04 mg/kg. Also, the T/C with Mus musculus [7] was found to be 166.

As to `COc1c2c(cc3c1-c1ccc(OC)c(=O)cc1[C@@H](NC(C)=O)CC3)OCO2`, the minimal effective dose in the assay with Mus musculus [1] is over 0.4 mg/kg. In the assay with Mus musculus [8], this molecule yielded a T/C of 166.
